Reference: ChEMBL document CHEMBL1129239, “Synthesis and structure--activity relationships of fused imidazopyridines: a new series of benzodiazepine receptor ligands” (J Med Chem, 1996)
Activity calls are given as the source filed them. The rule behind the calls is not given here.

Tests used:
[1] = molecular target: GABA-A receptor; anion channel; experiment: Displacement of [3H]diazepam from rat cerebral cortex benzodiazepine receptor; assay type: tissue-based
Mus musculus [2] = experiment: Inverse agonist activity was evaluated by Mouse pentylenetetrazole (PTZ) proconvulsant activity test at 4.54-12.28 mg/kg by administering 75 mg/kg convulsive dose of PTZ, 1 hr after oral administration of test compound; assay type: functional
Summary of the method: (§1)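 Male mice, 8-16 per group. Test compound given po, followed 1 h later by a subconvulsive dose of PTZ (75 mg/kg sc). Tonic convulsions and death were scored over a 2-h observation.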

Mus musculus [3] = experiment: Inverse agonist activity was evaluated by Mouse pentylenetetrazole (PTZ) proconvulsant activity test at 3.53-11.93 mg/kg by peroral administration of 90 mg/kg convulsive dose of PTZ.; assay type: functional; details: route oral
Mus musculus [4] = experiment: Agonist activity was evaluated by mouse pentylenetetrazole (PTZ) convulsant test; inactive to 10 mg/kg administered intravenously; assay type: functional, organism-based; design: dose 10 mg/kg
Mus musculus [5] = experiment: Inverse agonist activity was evaluated by mouse pentylenetetrazole (PTZ) proconvulsant activity test; by peroral administration of 90 mg/kg convulsive dose of PTZ; inactive to 10 mg/kg administered intravenously; assay type: functional, organism-based
Mus musculus [6] = species on record: Mus musculus; experiment: Activity in mouse pentylenetetrazole convulsant test.; assay type: functional
Summary of the method: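 Male mice, 8-16 per group. Test compound dosed orally 1 h before sc PTZ, either a convulsive 125 mg/kg (protection) or a subconvulsive 75 or 90 mg/kg (potentiation). Animals were watched 2 h for tonic convulsions and death. ED50 came from probit analysis.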

Mus musculus [7] = experiment: Inverse agonist activity was evaluated by Mouse pentylenetetrazole (PTZ) proconvulsant activity test 9.76-20.68 mg/kg by peroral administration of 90 mg/kg convulsive dose of PTZ.; assay type: functional; details: route oral
Mus musculus [8] = experiment: Inverse agonist activity was evaluated by Mouse pentylenetetrazole (PTZ) proconvulsant activity test at 50 mg/kg by administering 75 mg/kg convulsive dose of PTZ, 1 hr after oral administration of test compound; assay type: functional; summary of the method: as §1
Mus musculus [9] = experiment: Inverse agonist activity was evaluated by Mouse pentylenetetrazole (PTZ) proconvulsant activity test; by administering 75 mg/kg convulsive dose of PTZ, 1 hr after oral administration of test compound; assay type: functional; summary of the method: as §1
Mus musculus [10] = experiment: Inverse agonist activity was evaluated by Mouse pentylenetetrazole (PTZ) proconvulsant activity test; by peroral administration of 90 mg/kg convulsive dose of PTZ; inactive to 10 mg/kg administered intravenously; assay type: functional, organism-based
Mus musculus [11] = experiment: Inverse agonist activity was evaluated by Mouse pentylenetetrazole (PTZ) proconvulsant activity test; at 3.64-18.28 mg/kg by peroral administration of 90 mg/kg convulsive dose of PTZ.; assay type: functional; details: route oral
Mus musculus [12] = experiment: Inverse agonist activity was evaluated by Mouse pentylenetetrazole (PTZ) proconvulsant activity test at 11.71-22.28 mg/kg by administering 75 mg/kg convulsive dose of PTZ, 1 hr after oral administration of test compound; assay type: functional; summary of the method: as §1
Mus musculus [13] = experiment: Inverse agonist activity was evaluated by Mouse pentylenetetrazole (PTZ) proconvulsant activity test at 22.39-75 mg/kg by peroral administration of 90 mg/kg convulsive dose of PTZ.; assay type: functional; details: route oral
Mus musculus [14] = experiment: Inverse agonist activity was evaluated by Mouse pentylenetetrazole (PTZ) proconvulsant activity test; by peroral administration of 90 mg/kg convulsive dose of PTZ.; assay type: functional; details: route oral
Mus musculus [15] = experiment: Agonist activity was evaluated by mouse pentylenetetrazole (PTZ) convulsant test after p.o. administration; details: po
Mus musculus [16] = experiment: Inverse agonist activity was evaluated by Mouse pentylenetetrazole (PTZ) proconvulsant activity test at 14.6-34.51 mg/kg by peroral administration of 90 mg/kg convulsive dose of PTZ.; assay type: functional; details: route oral
Mus musculus [17] = experiment: Inverse agonist activity was evaluated by Mouse pentylenetetrazole (PTZ) proconvulsant activity test at 25.87-58.54 mg/kg by administering 75 mg/kg convulsive dose of PTZ, 1 hr after oral administration of test compound; assay type: functional; summary of the method: as §1
Mus musculus [18] = experiment: Inverse agonist activity was evaluated by mouse pentylenetetrazole (PTZ) proconvulsant activity test at 6.7-16.7 mg/kg by peroral administration of 90 mg/kg convulsive dose of PTZ; assay type: functional; details: route oral
Mus musculus [19] = experiment: Inverse agonist activity was evaluated by mouse pentylenetetrazole (PTZ) proconvulsant activity test; by administering 75 mg/kg convulsive dose of PTZ, 1 hr after oral administration of test compound; In active to 10 iv; assay type: functional, organism-based; design: dose 75 mg/kg; summary of the method: as §1
Mus musculus [20] = experiment: Inverse agonist activity was evaluated by Mouse pentylenetetrazole (PTZ) proconvulsant activity test; at 7.7-119.81 mg/kg by peroral administration of 90 mg/kg convulsive dose of PTZ.; assay type: functional; details: route oral
Mus musculus [21] = experiment: Inverse agonist activity was evaluated by Mouse pentylenetetrazole (PTZ) proconvulsant activity test at 28.18 mg/kg by administering 75 mg/kg convulsive dose of PTZ, 1 hr after oral administration of test compound; assay type: functional; summary of the method: as §1
Mus musculus [22] = experiment: Inverse agonist activity was evaluated by mouse pentylenetetrazole (PTZ) proconvulsant activity test; by peroral administration of 90 mg/kg convulsive dose of PTZ.; assay type: functional; details: route oral
Mus musculus [23] = experiment: Inverse agonist activity was evaluated by mouse pentylenetetrazole (PTZ) proconvulsant activity test; by administering 75 mg/kg convulsive dose of PTZ, 1 hr after oral administration of test compound; assay type: functional; summary of the method: as §1
Mus musculus [24] = experiment: Inverse agonist activity was evaluated by mouse pentylenetetrazole (PTZ) proconvulsant activity test at 10 mg/kg by peroral administration of 90 mg/kg convulsive dose of PTZ.; assay type: functional

SMILES | Ki [1] | ED50 (Mus musculus [6]) | other results
Clc1ccc(-c2nc3c(cnc4ccccc43)[nH]2)cc1 | 270 nM |  | 
Clc1cccc2[nH]cc3nc(-c4ccon4)nc-3c12 | 7.8 nM |  | ED50 (Mus musculus [2]): 7.21 mg/kg; ED50 (Mus musculus [3]): 5.95 mg/kg
Clc1cccc2c1ncc1[nH]c(-c3ccon3)nc12 | 524 nM |  | ED50 (Mus musculus [4]): inactive; Animals affected (Mus musculus [5]): inactive
Cc1cc(-c2nc3c4c(ncc3[nH]2)CCC4)on1 | 14.6 nM | 5.97 mg/kg | 
CCc1cc(-c2nc3c(cnc4ccccc43)[nH]2)no1 | 1.1 nM | 19.2 mg/kg | 
Cc1cc(-c2nc3c4c(ncc3[nH]2)CCCCC4)on1 | 15.6 nM | 12.4 mg/kg | 
Clc1ccc2[nH]cc3nc(-c4ccon4)nc-3c2c1 | 0.8 nM |  | ED50 (Mus musculus [7]): 14.2 mg/kg; Animals affected (Mus musculus [8]): 25%
c1ccc2c(c1)ncc1[nH]c(-c3ccno3)nc12 | 1 nM |  | ED50 (Mus musculus [9]): 1.94 mg/kg; ED50 (Mus musculus [10]): inactive; ED50 (Mus musculus [4]): inactive
O=C1C2C=Nc3ccccc3C2=NN1c1ccccc1 (stereo not given) [CGS-8216] |  |  | ED50 (Mus musculus [9]): 25 mg/kg
Cc1cc(-c2nc3c4c(ncc3[nH]2)CCCC4)on1 | 2.2 nM | 8.12 mg/kg | 
Cc1cc(-c2nc3c(cnc4ccccc43)[nH]2)cs1 | 4.5 nM |  | 
CCc1cc(-c2nc3c(cnc4ccccc43)[nH]2)on1 | 1.2 nM | 13.5 mg/kg | 
Cc1cc(-c2nc3c(cnc4cc(Cl)ccc43)[nH]2)on1 | 18.8 nM | 29.8 mg/kg | 
COc1ccc2c3nc(-c4ccon4)nc-3c[nH]c2c1 | 7.2 nM |  | ED50 (Mus musculus [11]): 8.77 mg/kg; ED50 (Mus musculus [12]): 16.2 mg/kg
Cc1cc(-c2nc3c(cnc4ccccc43)[nH]2)no1 | 0.9 nM | 16.4 mg/kg | 
COc1ccc2[nH]cc3nc(-c4cc(C)no4)nc-3c2c1 | 0.9 nM | 21.6 mg/kg | 
Cc1cc(-c2nc3c(cnc4ccccc43)[nH]2)on1 | 0.9 nM | 5.89 mg/kg | 
Cc1cc(-c2nc3c(cnc4cccc(F)c43)[nH]2)on1 | 4.9 nM | 4.86 mg/kg | 
Cc1cc(-c2nc3c(cnc4cc(F)ccc43)[nH]2)on1 | 1.4 nM | 5.15 mg/kg | 
Fc1ccc2c3nc(-c4ccon4)nc-3c[nH]c2c1 | 0.9 nM | 39.9 mg/kg | 

SMILES | Ki [1] | ED50 (Mus musculus [6]) | other results
Cc1cc(-c2nc3c4c(ncc3[nH]2)CCOC4)on1 | 3.3 nM | 11.2 mg/kg | 
Clc1ccc2c3nc(-c4ccon4)nc-3c[nH]c2c1 | 3.5 nM | 27.2 mg/kg | 
c1cc(-c2nc3c4c(ncc3[nH]2)CCCCC4)no1 | 5.2 nM |  | Animals affected (Mus musculus [10]): inactive; ED50 (Mus musculus [4]): inactive
Cc1cc(-c2nc3c(cnc4c(F)cccc43)[nH]2)on1 | 302 nM |  | ED50 (Mus musculus [4]): inactive
Cc1cc(-c2nc3c(cnc4c(Cl)cccc43)[nH]2)on1 |  |  | Animals affected (Mus musculus [10]): inactive; ED50 (Mus musculus [4]): inactive
Cc1cc(-c2nc3c(cnc4cccc(Cl)c43)[nH]2)on1 | 13.7 nM | 8.53 mg/kg | 
Cc1cc(-c2nc3c(cnc4ccc(F)cc43)[nH]2)on1 | 1.1 nM | 5.41 mg/kg | 
c1ccc(-c2nc3c(cnc4ccccc43)[nH]2)cc1 | 22 nM |  | 
Cc1cc(-c2nc3c(cnc4ccc(Cl)cc43)[nH]2)on1 | 0.5 nM | 10.6 mg/kg | 
COc1ccc2[nH]cc3nc(-c4ccon4)nc-3c2c1 | 0.5 nM |  | ED50 (Mus musculus [13]): 31.5 mg/kg; Animals affected (Mus musculus [8]): 25%
c1cc(-c2nc3c[nH]c4c(c-3n2)COCC4)no1 | 2.7 nM |  | ED50 (Mus musculus [14]): 19.6 mg/kg; ED50 (Mus musculus [9]): 25 mg/kg
CN1C(=O)CN=C(c2ccccc2)c2cc(Cl)ccc21 [DIAZEPAM] |  |  | ED50 (Mus musculus [15]): 0.67 mg/kg
Fc1cccc2[nH]cc3nc(-c4ccon4)nc-3c12 | 3.4 nM |  | ED50 (Mus musculus [16]): 21.2 mg/kg; ED50 (Mus musculus [17]): 35.7 mg/kg
COc1ccc2c3nc(-c4cc(C)no4)nc-3c[nH]c2c1 | 9.5 nM |  | ED50 (Mus musculus [9]): 46.2 mg/kg; Animals affected (Mus musculus [10]): inactive; ED50 (Mus musculus [4]): inactive
c1ccc2c(c1)ncc1[nH]c(-c3ccon3)nc12 | 0.6 nM |  | ED50 (Mus musculus [18]): 10.1 mg/kg; ED50 (Mus musculus [19]): inactive
c1csc(-c2nc3c[nH]c4ccccc4c-3n2)c1 | 1.7 nM |  | 
Fc1ccc2[nH]cc3nc(-c4ccon4)nc-3c2c1 | 0.8 nM |  | ED50 (Mus musculus [20]): 16.5 mg/kg; ED50 (Mus musculus [21]): 64.1 mg/kg
c1cc(-c2nc3c4c(ncc3[nH]2)CCCC4)no1 | 1.2 nM |  | ED50 (Mus musculus [4]): inactive; Animals affected (Mus musculus [5]): inactive
c1cc(-c2nc3c4c(ncc3[nH]2)CCC4)no1 | 5.3 nM |  | ED50 (Mus musculus [22]): 4.72 mg/kg; ED50 (Mus musculus [23]): 9.22 mg/kg
Fc1cccc2c1ncc1[nH]c(-c3ccon3)nc12 | 40 nM |  | Animals affected (Mus musculus [24]): 37.5%
